Source: PubChem BioAssay
Rows were chosen to be rich in hits. Some 3.7% of all compounds tested hit in one or more screens of this group.
KCNK9 inh: KCNK9 potassium channel inhibitors, primary screen, HEK293 cells, thallium flux | FluxOR thallium flux fluorescence; stronger effect = lower value | B-score at 10 µM | 310,000 compounds, 1.2% hits | AID 488922, 2010;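 active = ratio B-score over 3 SD below the library mean, with starting fluorescence within 5 SD of its mean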;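 note: negative B-score means less thallium flux so channel inhibition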
Kir21 inh: inhibitors of mouse Kir2.1 inward-rectifier potassium channel. Inward rectifier potassium channel 2 (Mus musculus), P35561. HEK293-Kir2.1, FluxOR thallium flux fluorescence; stronger effect = lower value. B-score at 10 µM. 310,000 compounds, 0.85% hits. AID 1672, 2009;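 active = fluorescence ratio B-score at or below minus 3 SD of library scores, with starting-brightness B-score within 2 SD, cut at about -4.2 in these data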;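 note: channel flux triggered by added potassium and thallium sulfate stimulus; B-score of peak minus minimum fluorescence over baseline after thallium stimulus; more negative B-score means stronger Kir2.1 block with less thallium influx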
hERG protect: hERG rescue from dofetilide block, primary screen, cell-based, CHO-hERG, FluxOR thallium flux, dofetilide IC70; Voltage-gated inwardly rectifying potassium channel KCNH2 (Homo sapiens), Q12809; dofetilide IC70 present; activation (rescue from dofetilide block), less the hit threshold, % at 10 µM; 310,000 compounds, 0.51% hits;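 active = activation above the mean of controls blocked by dofetilide plus 5 SD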;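 note: thallium influx through hERG after potassium depolarization seen as dye fluorescence rise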
KCNQ1 block: inhibitors of human KCNQ1 channel, primary screen, cell-based, thallium flux, high-throughput | Potassium voltage-gated channel subfamily KQT member 1 (Homo sapiens), P51787 | CHO-K1 KCNQ1, FluxOR thallium flux fluorescence; stronger effect = higher value | B-score at 10 µM | 310,000 compounds, 1.3% hits | AID 2642, 2010;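 active = compounds whose thallium flux B-score, printed positive for inhibition, exceeds three library SD while starting fluorescence stays within three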;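 note: channel opened by potassium depolarization with thallium stimulus after 20 min compound exposure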
KCNQ1 act: potentiators or activators of KCNQ1 channel, primary screen, cell-based, thallium flux, high-throughput. 310,000 compounds, 0.35% hits. B-score at 10 µM. CHO-K1 KCNQ1, thallium flux FluxOR fluorescence; stronger effect = higher value;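 active = fluorescence ratio B-score, a plate-corrected score, at least three library SD, with initial intensity B-score within 5 SD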
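System: CHO-K1 cells stably expressing KCNQ1 / Medium: assay buffer for compound exposure, DMSO matched across wells / Reagent: thallium- and potassium-containing depolarizing buffer / Compound: one concentration, matched DMSO / Incubation: 20 min compound pretreatment at room temperature / Measured by: kinetic FluxOR fluorescence, 10 s baseline plus 110 s post-stimulus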
KCNK3 inh: human KCNK3 channel inhibitors, primary screen, CHO cells, FluxOR thallium flux, B-score; 340,000 compounds, 0.84% hits; AID 602410, 2012; B-score at 10 µM; FluxOR fluorescence; stronger effect = lower value;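 active = B-score under library mean minus 4 SD, starting fluorescence ratio at most library mean plus 5 SD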;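 note: more negative B-score means stronger inhibition of thallium flux through KCNK3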
* hit, by the source's call; i = inactive; nt = no result shown.

SMILES	KCNK9 inh	Kir21 inh	hERG protect	KCNQ1 block	KCNQ1 act	KCNK3 inh
O=[n+]1c2c(n([O-])c3cc(F)c(N4CCCC4)cc31)CCCC2	i	-4.1	-16	9*	i	i
COc1ccc(C(=O)Nc2cccc(C(=O)NCc3ccco3)c2)cc1	i	0.45	-8	i	i	i
c1ccc(-c2c(-c3ccccc3)n(Cc3ccco3)c3ncnc(NCCCn4ccnc4)c23)cc1	i	-2.9	-26	12*	i	i
N#Cc1cn(CCOc2ccccc2F)c2ccccc12	-7.5*	-1.2	-12	i	i	i
CC1(C)CC(=O)C2=C(C1)NC1=C(C(=O)c3ccccc31)C2c1ccccc1 (centres undefined)	i	0.38	-6	i	i	i
Cc1cccc(OCCC(=O)Nc2ccc(C)c(S(=O)(=O)N3CCOCC3)c2)c1	nt	nt	nt	nt	nt	i
Cc1nc(NCCc2ccccc2)c2nnn(Cc3ccccc3Cl)c2n1	i	0.29	-4	i	i	i
CC(C)NCC(O)Cn1c2c(c3ccccc31)CCc1c-2cnn1-c1ccccc1 (centres undefined)	i	-6.1*	-18	i	i	i
O=[N+]([O-])c1cc([N+](=O)[O-])c(Oc2cccc(Cl)c2Cl)cc1NN1CCCCC1	i	0.1	-6	i	i	i
O=c1cc(-c2ccccc2Cl)oc2c([N+](=O)[O-])c(O)cc(O)c12	i	-0.45	-8	8*	i	i
CC(=O)Nc1ccc(NC(=O)CSc2ncc(C(=O)Nc3ccccc3)c(=O)n2C)cc1	i	-0.99	-12	7*	i	i
Oc1c(Br)cc(Br)cc1/C=N/c1nccs1	nt	nt	nt	nt	nt	i
COc1ccc2nc(NCCO)[nH]c2c1	i	-0.07	1	i	i	i
CCOc1ccc(CN(CCC#N)C(=S)NC(=O)c2ccccc2)cc1	i	0.58	-2	i	11*	i
Cn1c(=O)[nH]c(=O)c2c1nc(SCc1ccccc1Cl)n2CC(N)=O	i	-0.82	-4	i	i	i
CC(C)(C)OC(=O)N[C@@H](Cc1ccccc1)C(=O)N1CCC(C(=O)N[C@@H](Cc2c[nH]c3ccccc23)C(=O)O)CC1	i	1.5	-6	i	i	i
S=c1nc(-c2ccc(Br)cc2)oc2c1CCCC2	i	0.55	14*	i	i	i
O=[N+]([O-])c1cccc(/C=N/Nc2nc(NCc3ccccc3)nc(N3CCOCC3)n2)c1O	i	-0.01	-9	i	i	i
CC1CCCCN1S(=O)(=O)Cc1ccccc1Cl (centres undefined)	i	-0.19	-6	i	i	i
Cc1cc(Cl)cc(C)c1OCCOCCNCc1ccccc1	i	-12*	-14	i	i	i
COC(=O)c1ccc(CNC(=O)Cn2cnc3c(OCc4ccccc4)ncnc32)cc1	nt	nt	nt	nt	nt	i
CCOC(=O)N1CCN(Cc2c(F)cccc2Cl)CC1	i	-0.29	-8	i	i	i
N#CC1=C(N)Oc2cc(O)c(Cl)cc2C1c1cccnc1 (centres undefined)	i	-7.3	-25	i	i	i
CCC(NC(=O)c1cc(COc2ccc(F)cc2Cl)on1)c1ccncc1 (centres undefined)	i	1.1	-8	i	i	i
Cc1cccc(Nc2c3c(nc4ccccc24)CCC3)c1	i	-6*	-18	i	i	i
SMILES	KCNK9 inh	Kir21 inh	hERG protect	KCNQ1 block	KCNQ1 act	KCNK3 inh
Oc1ccc(NCc2cccc(OCc3ccc(F)cc3)c2)cc1	i	1.5	-23	i	i	i
CC(OC(=O)/C(C#N)=C/c1ccc(N(C)C)cc1)C(=O)NCc1ccco1 (centres undefined)	i	0	-11	7*	i	i
CCCc1cc2c(cc1NC(=O)c1ccc(C(C)(C)C)cc1)OCO2	-7.7*	1.3	-6	i	i	i
COc1ccc(-c2[nH]ncc2/C=N\NC(=O)c2ccc(C(C)(C)C)cc2)cc1OC	i	0.26	-8	6*	i	i
Cc1ccc(C)c(S(=O)(=O)N2CCN(C(=O)c3n[nH]c(=O)c4ccccc34)CC2)c1	nt	nt	nt	nt	nt	i
CCc1cccc(NC(=O)CCCn2nc(CC)n3c(cc4occc43)c2=O)c1	i	-5*	-11	i	i	i
Nc1ccc(C(=O)N/N=C/c2cccc(Oc3ccccc3)c2)cc1	i	-11*	-13	i	i	i
CCOC(=O)c1c(NC(=O)Cn2nnc3ccccc32)sc2c1CCC(C)C2 (centres undefined)	i	-1.3	-5	i	i	i
COC(=O)c1cc(OC)c(OC)cc1NC(=S)Nc1cc(Cl)ccc1OC	i	1	-10	i	i	i
C[n+]1c2n(c3ccccc31)N=C(c1ccc(-c3ccccc3)cc1)CS2	i	-2.9	-25	12*	i	i
COc1cccc(C(=O)NNC(=O)C(=O)Nc2cccc3ccccc23)c1	i	-0.68	43*	i	36*	i
CSc1ccccc1NC(=O)CN(C)Cc1cccc(Cl)c1	-7.2*	-1.6	-21	i	i	i
CN1/C(=C\C(=O)COc2ccc3c(c2)OCO3)C(C)(C)c2ccccc21	-8*	-0.19	-16	i	i	i
COc1ccccc1NC(=O)COC(=O)c1ccc(S(=O)(=O)N2CCCCCC2)cc1	nt	nt	nt	nt	nt	i
O=C(O)C1C=Cc2ccccc2N1C(=O)c1ccccc1 (centres undefined) (tested in a mixture with another compound)	nt	nt	nt	nt	nt	i
CCCC(=O)n1nc(-c2ccc(C)cc2)nc1NCc1ccco1	i	0.02	-13	i	10*	i
O=C(Oc1ccc(Br)cc1C(=S)N1CCOCC1)c1ccccc1	-8*	0.97	-6	i	i	i
CCOC(=O)c1c(CSc2ccccc2)n(C)c2ccc(O)c(CN3CCN(C)CC3)c12	i	-4.9*	-12	i	i	i
